Rows were chosen to be rich in hits. Some 2% of all compounds tested hit in one or more screens of this group.
EBNA-1 inh – EBNA-1 DNA-binding inhibitors, primary screen, biochemical, fluorescence polarization; actives 0.34% (n = 300,000); inhibition, % at 14.8 µM; in the data active = inhibition above about 28%
GPR7 antagonist – GPR7 receptor antagonists, primary screen, cell-based, fluorescence, single concentration | GPR7-expressing cells, fluorescence antagonist assay | Neuropeptides B/W receptor type 1 (Homo sapiens), P48145 | AID 1861, 2009 | inhibition, % at 4.4 µM | actives 1.1% (n = 290,000); in the data active = inhibition above about 16%, passing the limit was not always enough;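 also: cells stimulated with the agonist NPW; 0% = agonist with vehicle and 100% = vehicle without agonist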
Target sequence (P48145 whole entry, looked up): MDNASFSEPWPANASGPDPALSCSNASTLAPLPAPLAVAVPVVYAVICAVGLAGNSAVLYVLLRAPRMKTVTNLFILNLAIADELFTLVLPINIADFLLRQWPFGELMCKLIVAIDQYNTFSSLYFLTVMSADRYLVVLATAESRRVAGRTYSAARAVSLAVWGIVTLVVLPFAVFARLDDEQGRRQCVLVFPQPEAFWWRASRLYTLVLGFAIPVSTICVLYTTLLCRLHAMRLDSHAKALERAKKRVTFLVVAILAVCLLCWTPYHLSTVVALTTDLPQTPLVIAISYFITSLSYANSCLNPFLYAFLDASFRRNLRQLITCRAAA
HCV NS3 hel inh – inhibitors of HCV NS3 helicase, primary screen, biochemical, Cy5 molecular beacon fluorescence; Hepatitis C virus NS3 helicase; NS3 helicase DNA unwinding; inhibition, % at 10.9 µM; actives 0.56% (n = 290,000); AID 1800, 2009;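 active = inhibition above the mean of all tested compounds plus 3 SD, set per campaign, cut at about 35% in these data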;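 also: 0% = DMSO wells and 100% = thioflavine S control wells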
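assay system = NS3 helicase fragment of HCV | buffer or medium = MOPS pH 6.5, MgCl2, DTT, Tween20, BSA | timing = 60 min unwinding reaction at 25 °C after ATP addition | signal = Cy5 beacon fluorescence read at start and 1 h | read-out basis = % inhibition of unwinding | control set = low DMSO, high thioflavine S at 110 µM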
ZTA DNA inh – blocks Epstein-Barr virus ZTA, an EBNA-1 counter-screen | P03206 | ZTA-DNA binding, fluorescence polarization | inhibition, % at 11 µM | actives 0.15% (n = 320,000); in the data active = inhibition above about 33%
Target sequence (P03206 whole entry, looked up): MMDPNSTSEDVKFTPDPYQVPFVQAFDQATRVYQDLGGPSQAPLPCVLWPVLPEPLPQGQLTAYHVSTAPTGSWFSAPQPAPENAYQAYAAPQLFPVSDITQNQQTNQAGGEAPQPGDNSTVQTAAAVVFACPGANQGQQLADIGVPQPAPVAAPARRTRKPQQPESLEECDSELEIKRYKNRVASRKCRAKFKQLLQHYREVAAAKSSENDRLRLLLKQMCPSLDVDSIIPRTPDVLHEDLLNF
FID counter – compounds displacing fluorescent DNA intercalator, primary screen, artefact control for HCV NS3 helicase inhibitor project, biochemical, FID fluorescence; DNA fluorescent intercalator displacement; inhibition, % at 7.9 µM; actives 0.17% (n = 290,000); AID 1845, 2009; in the data active = inhibition above about 37%;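 also: 0% = vehicle and 100% = reference compound; higher means more ethidium bromide displaced from hairpin DNA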
GPR7 antag conf – GPR7 receptor antagonists, confirmation, cell-based, fluorescence, single concentration; inhibition, % at 4.4 µM; actives 52% (n = 2,400); shares compounds with GPR7 antagonist; AID 1952, 2009; GPR7-expressing cells, calcium fluorescence antagonist mode; in the data active = inhibition above about 24%;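 also: stimulated with the GPR7 agonist NPW; 0% = agonist plus vehicle and 100% = vehicle alone without agonist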
MCHR1 antag – MCHR1 antagonists in cells, counter-screen for GPR7 antagonist project, cell-based, fluorescence, human; inhibition, % at 4.4 µM; MCHR1-expressing cells, fluorescence antagonist assay; shares compounds with GPR7 antagonist; AID 2148, 2009; actives 62% (n = 2,400); in the data active = inhibition above about 22%;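 also: 0% = vehicle with agonist and 100% = vehicle without agonist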
* marks the source's active call; other numbers are inactive results; . = no result given.

SMILES | EBNA-1 inh | GPR7 antagonist | HCV NS3 hel inh | ZTA DNA inh | FID counter | GPR7 antag conf | MCHR1 antag
CC(NC(=O)Cn1c(NCCO)nc2ccccc21)C1CC2CCC1C2 (stereo unspecified) | 10 | 33* | 14 | 16 | 9 | 27* | 21
Cc1nc2ccc([N+](=O)[O-])cc2c(=O)n1Cc1cccc(F)c1 | -2 | 18 | -19 | -9 | 5 | . | .
CN(Cc1ccc(N(C)C)cc1)C(=O)c1cc2ccccc2o1 | -2 | 41* | 12 | -3 | -22 | 10 | 26*
N#Cc1ccccc1CSc1ccc(-c2nc3ccccc3[nH]2)cn1 | 4 | 31* | 4 | 13 | 1 | 5 | 74*
Clc1ccc(-c2c[n+](Cc3ccc(Br)cc3)c3n2CCCCC3)cc1 | -4 | -1 | -72 | -8 | 18 | . | .
CCc1ccc(NC(=O)CSc2ccc(-c3sc(C)nc3C)nn2)cc1 | 1 | 31* | -5 | -11 | -24 | 41* | 76*
COc1ccc(OCc2n(CC(=O)OC3CC(C)CCC3C(C)C)c3ccccc3[n+]2C)cc1 (stereo unspecified) | 8 | 71* | -76 | -11 | 40* | 62* | 84*
CC(=O)c1ccc(N2CCN(C(=O)c3cc4c(s3)CCCC4)CC2)cc1 | 3 | 26* | 5 | -9 | -36 | 30* | 61*
COc1cc(/C=C/C(=O)O)ccc1O | 4 | . | . | 3 | . | . | .
O=C(CC1Sc2ccccc2NC1=O)Nc1cccc(C(=O)O)c1 (stereo unspecified) | 4 | 21* | 7 | -5 | -4 | -11 | 5
N/C(=N\OC(=O)c1ccccc1F)c1cccc([N+](=O)[O-])c1 | -3 | -14 | 16 | -5 | 1 | . | .
COc1ccc(N(C(=O)c2snc(C(N)=O)c2N)C(C(=O)NCC2CCCO2)c2ccc3ncccc3c2)cc1OC (stereo unspecified) | 5 | -8 | -8 | -2 | -34 | . | .
CCCc1nnc(SCC(=O)Nc2cccc(Cl)c2Cl)o1 | 11 | -5 | 1 | 8 | -7 | . | .
Clc1ccc(-c2csc(=Nc3cccnc3)n2CCCn2ccnc2)cc1Cl | 0 | 28* | -31 | -8 | 6 | 28* | 40*
CCC(C)(C)c1ccc(OCCCC[n+]2ccc(C)cc2)c(C(C)(C)CC)c1 | 2 | 69* | -69 | 0 | 46* | 74* | 83*
CCOC(=O)C(C(=O)N(C)Cc1ccccc1)C1CCCCC1 (stereo unspecified) | 7 | 32* | 3 | -14 | -35 | 27* | 30*
CCC1=NN2C(=N)/C(=C\c3ccc(SCc4ccco4)o3)C(=O)N=C2S1 | -1 | 5 | 23 | 10 | -16 | . | .
C=C(C)COc1cc2oc(=O)c(CC(=O)N3C[C@H]4C[C@@H](C3)c3cccc(=O)n3C4)c(C)c2cc1Cl | 9 | 2 | -15 | -1 | -41 | . | .
CC(OC(=O)CCN=C1NS(=O)(=O)c2ccccc21)C(=O)Nc1ccc(N(C)C)cc1 (stereo unspecified) | -8 | . | . | 4 | . | . | .
O=C(CN(c1cccc(C(F)(F)F)c1)S(=O)(=O)c1ccc(Cl)c([N+](=O)[O-])c1)NCc1ccccc1Cl | 6 | 14 | 4 | 9 | -1 | . | .
CSc1nnc(N2C(=O)C(O)=C(C(=O)c3ccco3)C2c2ccccc2F)s1 (stereo unspecified) | -12 | 23* | 23 | 5 | -16 | 3 | 10
Cc1ccc(NC(=O)CNCc2ccccc2Cl)cc1S(=O)(=O)N(C)C | 0 | 15 | -19 | -10 | -1 | . | .
Cc1ccc(C)c2c1N(Cc1ccccc1)C(=O)C21OCCO1 | -3 | 7 | 9 | -1 | -21 | . | .
Cc1ccc(N=Cc2ccc(N(C)C)cc2)cc1 | 8 | -1 | 4 | 2 | 4 | . | .
COc1ccc(-c2cc(C3CCN(c4cc(Cl)nc(N)n4)CC3)[nH]n2)cc1 | 1 | 7 | -26 | 27 | -32 | . | .
SMILES | EBNA-1 inh | GPR7 antagonist | HCV NS3 hel inh | ZTA DNA inh | FID counter | GPR7 antag conf | MCHR1 antag
CC(=O)Nc1nc(-c2ccc3c(c2)CCN3S(C)(=O)=O)cs1 | -19 | 1 | 12 | -11 | -1 | . | .
C#CCOCCOCCOCCNc1nc(N2CCN(C(=O)[C@H](CCC(=O)O)n3cc(C(N)CC(C)C)nn3)CC2)nc(N2CCN(C(=O)[C@H](Cc3ccc(O)cc3)n3cc(C(N)CC(C)C)nn3)CC2)n1 (stereo partly specified) | 7 | -11 | -17 | 7 | 12 | . | .
CCc1ccc(CN(Cc2cccnc2)C(=O)/C=C/c2ccc(OC)cc2)cc1 | 8 | 39* | -68 | -2 | -25 | 32* | 49*
O=C(NCC1CC1(Cl)Cl)Nc1ccc(Cl)c(Cl)c1 (stereo unspecified) | 2 | 33* | 6 | -11 | 9 | 13 | 58*
O=C(CSc1nnc(COc2ccccc2)n1Cc1ccco1)Nc1ccc2c(c1)OCCO2 | 4 | 29* | -12 | -1 | -13 | 31* | 33*
Fc1cc(Br)ccc1NC(=S)NCCc1ccccc1 | -1 | 38* | 11 | 4 | -3 | 6 | 35*
N#Cc1nc(COc2ccc(F)cc2)oc1N1CCN(Cc2ccccc2)CC1 | -2 | 35* | -9 | 7 | -26 | 33* | 52*
O=C(NC(Cc1ccccc1)C(=O)NCCc1ccccn1)c1ccccc1 (stereo unspecified) | -5 | 0 | 10 | 11 | -23 | . | .
CCN(CC)CC(O)Cn1c(C)c(-c2ccccc2)c2cc([N+](=O)[O-])ccc21 (stereo unspecified) | -8 | 41* | -76 | 7 | 22 | 45* | 48*
CCCCn1c(N)c(N(CC)C(=O)CSc2nnnn2-c2cc(C)ccc2C)c(=O)[nH]c1=O | -21 | 23* | 9 | -7 | -50 | -9 | -10
COc1cccc(CN2CCN(Cc3cc4ccccc4[nH]3)CC2CCO)c1 (stereo unspecified) | 1 | 67* | -18 | 1 | 3 | 79* | 81*
O=C1c2cccc(OCC(=O)N3CCCc4ccccc43)c2CCN1Cc1ccc(Br)cc1 | 8 | 31* | -7 | -11 | -26 | 35* | 58*
CC(C)COCC(CN(Cc1ccccc1)c1ccccc1)N1CCCC1 (stereo unspecified) | -3 | 46* | -67 | -19 | 30 | 48* | 31*
O=S(=O)(c1ccc(Br)cc1)N1CCC2(CC1)OCCO2 | -1 | -2 | -4 | -8 | -18 | . | .
COc1ccccc1CNS(=O)(=O)c1ccc(-c2cc(C)no2)cc1 | -1 | 8 | 5 | -14 | -18 | . | .
CCCCCCNC(=O)c1cn(CC)c2cc(N3CCN(C)CC3)c(F)cc2c1=O | -10 | 8 | -58 | -6 | 24 | . | .
Fc1ccc(C2CC(c3ccco3)=NN2c2ccccc2)cc1 (stereo unspecified) | -5 | -10 | 4 | -14 | -5 | . | .

Bioassay records from PubChem.
